From ChEMBL document CHEMBL1156517, “Targeting thyroid hormone receptor-beta agonists to the liver reduces cholesterol and triglycerides and improves the therapeutic index” (Proc Natl Acad Sci U S A, 2007)
Calls of active or inactive are those of the source. No cut-off for these calls is given here.

Legend:
Rattus norvegicus [1] = experiment: Effect on SREBP-1c mRNA expression in po dosed Sprague-Dawley rat liver; type: functional, organism-based; conditions: TDE = time-dependent effect
Mus musculus [2] = experiment: Effect on hepatic LDLR mRNA level in wild-type C57BL/6 mouse at 0.5 mg/kg/day once daily for 7 days; type: functional
Rattus norvegicus [3] = experiment: Effect on malic enzyme mRNA expression in po dosed Sprague-Dawley rat liver; type: functional, organism-based; conditions: TDE = time-dependent effect
Outline: (§1)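 Killed 3, 8 and 24 h post-dose under 2.5% isoflurane. Pituitary and thyroid snap-frozen; liver, heart, soleus, spleen and kidney freeze-clamped. mRNA by quantitative real-time PCR, expressed as fold-change vs vehicle.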

Rattus norvegicus [4] = experiment: Toxicity in Sprague-Dawley rat assessed as suppression of thyroid hormone axis measured by decrease in total […]-L-thyronine level at 300 mg/kg/day, po for 7 days; type: organism-based; design: route oral; conditions: in vivo, 168 h
Rattus norvegicus [5] = experiment: Toxicity in Sprague-Dawley rat assessed as suppression of thyroid hormone axis measured by decrease in total 3,5,3',5'-tetraiodo-L-thyronine level at 300 mg/kg/day, po for 7 days; type: organism-based; design: route oral; conditions: in vivo, 168 h
Rattus norvegicus [6] = experiment: Toxicity in Sprague-Dawley rat assessed as suppression of thyroid hormone axis measured by decrease in TSH-beta mRNA level at 1000 mg/kg/day, po for 7 days relative to control; type: organism-based; design: route oral; conditions: in vivo, 168 h
Rattus norvegicus [7] = experiment: Effect on fasting blood glucose level in Sprague-Dawley rat at 650 ug/kg/day, sc after 8 days by oral glucose tolerance test; type: functional
Rattus norvegicus [8] = experiment: Toxic cardiac effect on Sprague-Dawley rat assessed as increase in systolic aortic pressure at >= 0.065 mg/kg/day, po for 7 days; type: toxicity, organism-based; design: route oral; conditions: in vivo, 168 h
Outline: (§2)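 Male SD rats (n = 6 per group) dosed daily by oral gavage for 7 days; vehicle group included. On day 7, rats anesthetized with isoflurane; catheter-tip transducer inserted into left ventricle via right carotid artery. LV pressure, LV dP/dt and heart rate (lead I ECG) recorded digitally. Systolic/diastolic aortic pressure taken by retracting catheter into proximal aorta.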

Rattus norvegicus [9] = experiment: Toxicity in Sprague-Dawley rat assessed as suppression of thyroid hormone axis measured by decrease in serum TSH level at 300 mg/kg/day, po for 7 days relative to control; type: organism-based; design: route oral; conditions: in vivo, 168 h
Rattus norvegicus [10] = experiment: Effect on plasma insulin level in Sprague-Dawley rat at 650 ug/kg/day, sc after 8 days; type: functional
Rattus norvegicus [11] = experiment: Effect on type 1 iodothyronine deiodinase mRNA expression in po dosed Sprague-Dawley rat pituitary gland; type: functional, organism-based; conditions: TDE = time-dependent effect; outline: as §1
Rattus norvegicus [12] = experiment: Toxic cardiac effect on Sprague-Dawley rat assessed as increase in heart rate at >= 0.065 mg/kg/day, po for 7 days; type: toxicity, organism-based; design: route oral; conditions: in vivo, 168 h; outline: as §2
Rattus norvegicus [13] = experiment: Effect on body weight in Sprague-Dawley rat at 650 ug/kg/day, sc after 8 days; type: functional
Rattus norvegicus [14] = experiment: Effect on LDLR mRNA expression in po dosed Sprague-Dawley rat liver; type: functional, organism-based; conditions: TDE = time-dependent effect
Rattus norvegicus [15] = experiment: Toxic cardiac effect on Sprague-Dawley rat assessed as increase in first derivative of left ventricular pressure at >= 0.065 mg/kg/day, po for 7 days; type: toxicity, organism-based, Heart left ventricle; design: route oral; conditions: in vivo, 168 h; outline: as §2
Mus musculus [16] = experiment: Decrease in cholesterol level in wild-type C57BL/6 mouse at 0.5 mg/kg/day once daily for 7 days; type: functional, organism-based
Rattus norvegicus [17] = species on record: Rattus norvegicus; experiment: Reduction in plasma cholesterol level in cholesterol fed Sprague-Dawley rat; type: functional
Mus musculus [18] = experiment: Decrease in cholesterol level in wild-type C57BL/6 mouse at 5 mg/kg/day once daily for 7 days; type: functional, organism-based
Rattus norvegicus [19] = experiment: Toxicity in Sprague-Dawley rat assessed as suppression of thyroid hormone axis measured by decrease in total […]-L-thyronine level at 3 mg/kg/day, po for 7 days; type: organism-based; design: route oral; conditions: in vivo, 168 h
Rattus norvegicus [20] = experiment: Effect on plasma fatty acid level in Sprague-Dawley rat at 650 ug/kg/day, sc after 8 days; type: functional
Rattus norvegicus [21] = experiment: Toxicity in Sprague-Dawley rat assessed as suppression of thyroid hormone axis measured by decrease in total […]-L-thyronine level at 30 mg/kg/day, po for 7 days; type: organism-based; design: route oral; conditions: in vivo, 168 h
Rattus norvegicus [22] = experiment: Toxicity in Sprague-Dawley rat assessed as suppression of thyroid hormone axis measured by decrease in total […]-L-thyronine level at 1000 mg/kg/day, po for 7 days; type: organism-based; design: route oral; conditions: in vivo, 168 h
Rattus norvegicus [23] = experiment: Effect on type 1 iodothyronine deiodinase mRNA expression in po dosed Sprague-Dawley rat heart; type: functional, organism-based; conditions: TDE = time-dependent effect; outline: as §1
Mus musculus [24] = experiment: Decrease in cholesterol level in LDLR deficient C57BL/6 mouse at 5 mg/kg/day once daily for 7 days; type: functional, organism-based
Rattus norvegicus [25] = experiment: Toxicity in Sprague-Dawley rat assessed as suppression of thyroid hormone axis measured by decrease in total 3,5,3',5'-tetraiodo-L-thyronine level at 30 mg/kg/day, po for 7 days; type: organism-based; design: route oral; conditions: in vivo, 168 h
Rattus norvegicus [26] = experiment: Effect on type 1 iodothyronine deiodinase mRNA expression in po dosed Sprague-Dawley rat spleen; type: functional, organism-based; conditions: TDE = time-dependent effect; outline: as §1
Rattus norvegicus [27] = experiment: Effect on food intake in Sprague-Dawley rat at 650 ug/kg/day, sc after 8 days; type: functional
Rattus norvegicus [28] = experiment: Toxicity in Sprague-Dawley rat assessed as suppression of thyroid hormone axis measured by decrease in TSH-beta mRNA level at 3 mg/kg/day, po for 7 days relative to control; type: organism-based; design: route oral; conditions: in vivo, 168 h
Rattus norvegicus [29] = experiment: Effect on type 1 iodothyronine deiodinase mRNA expression in po dosed Sprague-Dawley rat thyroid gland; type: functional, organism-based; conditions: TDE = time-dependent effect; outline: as §1
Rattus norvegicus [30] = experiment: Toxicity in Sprague-Dawley rat assessed as suppression of thyroid hormone axis measured by decrease in serum TSH level at 3 mg/kg/day, po for 7 days relative to control; type: organism-based; design: route oral; conditions: in vivo, 168 h
Rattus norvegicus [31] = experiment: Effect on type 1 iodothyronine deiodinase mRNA expression in po dosed Sprague-Dawley rat kidney; type: functional, organism-based; conditions: TDE = time-dependent effect; outline: as §1
Rattus norvegicus [32] = experiment: Toxicity in Sprague-Dawley rat assessed as suppression of thyroid hormone axis measured by decrease in TSH-beta mRNA level at 30 mg/kg/day, po for 7 days relative to control; type: organism-based; design: route oral; conditions: in vivo, 168 h
Rattus norvegicus [33] = experiment: Effect on TSH-beta mRNA expression in po dosed Sprague-Dawley rat pituitary gland; type: functional, organism-based; conditions: TDE = time-dependent effect
Mus musculus [34] = experiment: Decrease in cholesterol level in LDLR deficient C57BL/6 mouse at 0.5 mg/kg/day once daily for 7 days; type: functional, organism-based
Rattus norvegicus [35] = experiment: Toxicity in Sprague-Dawley rat assessed as suppression of thyroid hormone axis measured by decrease in total 3,5,3',5'-tetraiodo-L-thyronine level at 3 mg/kg/day, po for 7 days; type: organism-based; design: route oral; conditions: in vivo, 168 h
Mus musculus [36] = experiment: Effect on hepatic LDLR mRNA level in LDLR deficient C57BL/6 mouse at 0.5 mg/kg/day once daily for 7 days; type: functional
Rattus norvegicus [37] = experiment: Effect on MHCbeta mRNA expression in po dosed Sprague-Dawley rat heart; type: functional, organism-based; conditions: TDE = time-dependent effect
Rattus norvegicus [38] = experiment: Toxicity in Sprague-Dawley rat assessed as suppression of thyroid hormone axis measured by decrease in TSH-beta mRNA level at 300 mg/kg/day, po for 7 days relative to control; type: organism-based; design: route oral; conditions: in vivo, 168 h
Rattus norvegicus [39] = experiment: Toxicity in Sprague-Dawley rat assessed as suppression of thyroid hormone axis measured by decrease in serum TSH level at 30 mg/kg/day, po for 7 days relative to control; type: organism-based; design: route oral; conditions: in vivo, 168 h
Rattus norvegicus [40] = experiment: Effect on type 1 iodothyronine deiodinase mRNA expression in po dosed Sprague-Dawley rat liver; type: functional, organism-based; conditions: TDE = time-dependent effect; outline: as §1
Rattus norvegicus [41] = experiment: Toxicity in Sprague-Dawley rat assessed as suppression of thyroid hormone axis measured by decrease in total 3,5,3',5'-tetraiodo-L-thyronine level at 1000 mg/kg/day, po for 7 days; type: organism-based; design: route oral; conditions: in vivo, 168 h
Rattus norvegicus [42] = experiment: Toxicity in Sprague-Dawley rat assessed as suppression of thyroid hormone axis measured by decrease in serum TSH level at 1000 mg/kg/day, po for 7 days relative to control; type: organism-based; design: route oral; conditions: in vivo, 168 h
Rattus norvegicus [43] = experiment: Effect on UCP3 mRNA expression in po dosed Sprague-Dawley rat muscle; type: functional, organism-based; conditions: Muscle tissue, TDE = time-dependent effect

Activity (Rattus norvegicus [3]): tde
Activity (Rattus norvegicus [11]): tde
Activity (Rattus norvegicus [23]): tde
Activity (Rattus norvegicus [26]): tde
Activity (Rattus norvegicus [29]): tde
Activity (Rattus norvegicus [31]): tde
Activity (Rattus norvegicus [40]): tde
Structure (SMILES): N[C@@H](Cc1cc(I)c(Oc2ccc(O)c(I)c2)c(I)c1)C(=O)O [LIOTHYRONINE]
Activity (Rattus norvegicus [1]): tde
Activity (Mus musculus [2]): -42.4%
Activity (Rattus norvegicus [4]): 4.06 ng/mL
Activity (Rattus norvegicus [5]): 1.43 ng/mL
Activity (Rattus norvegicus [6]): 0.081
Activity (Rattus norvegicus [7]): 25 mg/dL
Activity (Rattus norvegicus [8]): Active
Activity (Rattus norvegicus [9]): 0.0031
Activity (Rattus norvegicus [10]): 0.334 ng/mL
Activity (Rattus norvegicus [12]): Active
Activity (Rattus norvegicus [13]): 4.3 g
Activity (Rattus norvegicus [14]): tde
Activity (Rattus norvegicus [15]): Active
Activity (Mus musculus [16]): Active
ED50 (Rattus norvegicus [17]): 0.012 mg/kg
Activity (Mus musculus [18]): Active
Activity (Rattus norvegicus [19]): 0.49 ng/mL
Activity (Rattus norvegicus [20]): 0.937 mM
Activity (Rattus norvegicus [21]): 0.42 ng/mL
Activity (Rattus norvegicus [22]): 16.45 ng/mL
Activity (Mus musculus [24]): inactive
Activity (Rattus norvegicus [25]): 4.2 ng/mL
Activity (Rattus norvegicus [27]): 16.2%
Activity (Rattus norvegicus [28]): 0.93
Activity (Rattus norvegicus [30]): 0.57
Activity (Rattus norvegicus [32]): 0.14
Activity (Rattus norvegicus [33]): tde
Activity (Mus musculus [34]): inactive
Activity (Rattus norvegicus [35]): 37.3 ng/mL
Activity (Mus musculus [36]): 9.5%
Activity (Rattus norvegicus [37]): tde
Activity (Rattus norvegicus [38]): 0.0978
Activity (Rattus norvegicus [39]): 0.0139
Activity (Rattus norvegicus [41]): 8.4 ng/mL
Activity (Rattus norvegicus [42]): 0.001365
Activity (Rattus norvegicus [43]): tde
